Data on five compounds can be found in ChEMBL document CHEMBL1134963, “Synthesis and muscarinic M(2) subtype antagonistic activity of enantiomeric pairs of 3-demethylhimbacine (3-norhimbacine) and its C(4)-epimer” (Bioorg Med Chem Lett, 2002).

One may read the pKi as the Ki on a negative log10 scale, so that one unit is a factor of ten. Read a high pKi as a small Ki.

The target in assay [1] is T1, Muscarinic acetylcholine receptor M2 (Rattus norvegicus, UniProt P10980).
T1 sequence (P10980 whole entry): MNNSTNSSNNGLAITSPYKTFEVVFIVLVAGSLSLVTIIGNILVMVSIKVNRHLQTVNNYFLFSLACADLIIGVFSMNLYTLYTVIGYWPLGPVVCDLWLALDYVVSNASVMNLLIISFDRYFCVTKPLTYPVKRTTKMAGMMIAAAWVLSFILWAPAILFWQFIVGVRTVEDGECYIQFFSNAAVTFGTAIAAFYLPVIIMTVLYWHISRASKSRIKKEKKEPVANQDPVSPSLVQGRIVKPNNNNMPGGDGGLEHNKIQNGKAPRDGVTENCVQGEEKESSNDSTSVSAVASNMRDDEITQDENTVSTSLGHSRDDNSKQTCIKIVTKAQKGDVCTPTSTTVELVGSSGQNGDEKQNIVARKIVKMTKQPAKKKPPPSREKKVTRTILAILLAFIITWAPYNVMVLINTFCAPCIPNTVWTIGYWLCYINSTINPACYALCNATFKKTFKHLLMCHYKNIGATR
As to the kind of experiment: The compound was tested in vitro for binding activity against M2 muscarinic receptor in homogenates of the brainstem of rat using [3H]quinuclidinyl benzilate (QNB) as radioligand. It is filed as tissue-based, Brain. The gist of the method: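 Competition binding on rat brainstem homogenate with [3H]-QNB in 50 mM Tris buffer (pH 7.4) for 90 min at 25 °C. Separation is by rapid GF-B filtration with scintillation counting. 2 μM atropine defines non-specific binding. DMSO stays under 0.1%. Ki is taken from IC50 via Cheng–Prusoff using radioligand concentration and Kd.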

The target in assay [2] is T2, Muscarinic acetylcholine receptor M1 (Rattus norvegicus, UniProt P08482).
T2 sequence (P08482 whole entry): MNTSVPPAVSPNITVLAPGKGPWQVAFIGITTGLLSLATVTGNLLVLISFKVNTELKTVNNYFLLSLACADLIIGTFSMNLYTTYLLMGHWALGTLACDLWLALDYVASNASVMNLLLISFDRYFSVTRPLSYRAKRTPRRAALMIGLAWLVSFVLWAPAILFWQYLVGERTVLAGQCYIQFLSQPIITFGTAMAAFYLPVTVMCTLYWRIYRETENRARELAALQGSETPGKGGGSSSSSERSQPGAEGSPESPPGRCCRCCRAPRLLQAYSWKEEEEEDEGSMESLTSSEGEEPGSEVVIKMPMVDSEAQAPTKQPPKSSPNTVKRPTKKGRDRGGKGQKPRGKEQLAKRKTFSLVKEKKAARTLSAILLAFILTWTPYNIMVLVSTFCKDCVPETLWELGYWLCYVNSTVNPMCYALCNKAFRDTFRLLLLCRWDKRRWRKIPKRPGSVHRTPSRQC
As to the kind of experiment: The compound was tested in vitro for binding activity against M1 muscarinic receptor in homogenates of the cerebral cortex of rat using [3H]pirenzepine as radioligand. It counts as tissue-based. Put shortly: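 Rat cerebral cortex homogenate with [3H]-pirenzepine in 50 mM Tris buffer pH 7.4, 25 °C for 90 min. Bound ligand is separated by rapid GF-B filtration and counted by liquid scintillation. Non-specific binding is defined with 2 μM atropine. Compounds in DMSO, below 0.1% final. Ki = IC50/(1 + L/Kd) by Cheng–Prusoff.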

pKi: −log10 of the molar value.

As to `C[C@H]1CCC[C@H](/C=C/[C@H]2[C@H]3COC(=O)[C@H]3C[C@H]3CCCC[C@@H]32)N1C` (stereo in doubt), the values for the pKi in assay [1] and in assay [2] were 6.10 and 6.00, respectively.
On to `C[C@H]1CCC[C@H](/C=C/[C@@H]2[C@H]3COC(=O)[C@H]3C[C@H]3CCCC[C@@H]32)N1C` (stereo in doubt), for which the “-Log Ki” value in assay [1] came to 6.4. The negative logarithm of the Ki (pKi) in assay [2] is 6.30.
With `C[C@H]1CCC[C@H](/C=C/[C@H]2[C@H]3COC(=O)[C@H]3C[C@H]3CCCC[C@@H]32)N1C` (stereo in doubt; 2), the pKi in assay [1] is 8.10; in assay [2], 7.40.
The like results for `C[C@H]1CCC[C@H](/C=C/[C@@H]2[C@H]3COC(=O)[C@H]3C[C@H]3CCCC[C@@H]32)N1C` (stereo in doubt; 3) were, in that order, 6.40 and 6.20.
The like results for `C[C@@H]1OC(=O)[C@H]2C[C@H]3CCCC[C@@H]3[C@@H](/C=C/[C@H]3CCC[C@H](C)N3C)[C@@H]12` [HIMBACINE] were, in that order, 7.90 and 7.10.
